# OX1R antag-1 – OX1R (HCRTR1) antagonists, primary screen, fluorescence, CHO/OX1R cells, Fluo-8 calcium, orexin A; Fluo-8 calcium fluorescence; inhibition, % at 5 µM; AID 434989, 2010; actives 0.43% (n = 330,000);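 active = inhibition above its plate's threshold, mean inhibition of all tested compounds on the plate plus 3 SD, cut at about 37% in these data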;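 also: 0% = orexin A challenge wells and 100% = SB-334867-A antagonist wells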
# Target sequence (O43613 whole entry, looked up): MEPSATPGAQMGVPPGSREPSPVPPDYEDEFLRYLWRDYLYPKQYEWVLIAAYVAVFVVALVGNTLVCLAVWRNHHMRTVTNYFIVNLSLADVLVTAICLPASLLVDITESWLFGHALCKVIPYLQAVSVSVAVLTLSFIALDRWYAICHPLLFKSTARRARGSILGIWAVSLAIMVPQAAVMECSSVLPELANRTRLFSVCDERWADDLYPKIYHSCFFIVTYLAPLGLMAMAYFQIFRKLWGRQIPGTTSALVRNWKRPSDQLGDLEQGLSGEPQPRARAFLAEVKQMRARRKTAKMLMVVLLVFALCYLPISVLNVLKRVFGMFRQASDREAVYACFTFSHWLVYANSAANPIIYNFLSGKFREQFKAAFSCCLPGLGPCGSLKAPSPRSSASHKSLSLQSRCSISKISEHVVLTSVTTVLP
# OX1R antag-2 – antagonists of human orexin 1 receptor (OX1R); Orexin/Hypocretin receptor type 1 (Homo sapiens), O43613; OX1R-expressing cells, FRET antagonist read-out; inhibition, % at 6.6 µM; actives 1.8% (n = 330,000); in the data active = inhibition mostly above about 38%, no sharp cut-off; inactive = mostly below about 40%;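 also: 0% = agonist challenge alone and 100% = reference antagonist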
# TAAR1 ag – human TAAR1 agonists, primary screen, Fluo-8 calcium fluorescence, CHO RD-HGA16 cells. actives 0.99% (n = 360,000). activation, % at 3 µM. vehicle wells 0%, saturating PEA agonist 100%;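 active = activation above the mean activation of all test compounds in the run plus 3 SD, cut at about 38% in these data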
#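 Test system: RD-HGA16 (CHO) cells co-expressing Gα16 and hTAAR1; dosing: one-point dosing at 3 µM (nominal); timing: 17-24 h seeding, 75 min 37 °C dye, 30 min RT; signal: kinetic Fluo-8 calcium fluorescence; read-out basis: % activation relative to PEA EC100 response; controls: DMSO and PEA EC100; replicates: n 1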
# GPR7 antagonist – GPR7 receptor antagonists, primary screen, cell-based, fluorescence, single concentration; Neuropeptides B/W receptor type 1 (Homo sapiens), P48145; GPR7-expressing cells, fluorescence antagonist assay; inhibition, % at 4.4 µM; actives 1.1% (n = 290,000); in the data active = inhibition above about 16%, passing the limit was not always enough;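 also: cells stimulated with the agonist NPW; 0% = agonist with vehicle and 100% = vehicle without agonist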
# TAAR1 antagonist – human TAAR1 antagonists, primary screen, Fluo-8 calcium fluorescence, CHO RD-HGA16 cells; inhibition, % at 3 µM; Trace amine-associated receptor 1 (Homo sapiens), Q96RJ0; actives 1.5% (n = 360,000); antagonist;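 active = inhibition above a per-plate cutoff, the mean inhibition of test compounds on that plate plus 3 SD, cut at about 49% in these data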;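 also: 0% = DMSO plus EC80 beta-PEA response and 100% = DMSO alone without agonist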
#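 Material: CHO RD-HGA16 cells bearing hTAAR1; compound dosing: one-point dosing, 3 µM nominal final; schedule: dye loading 75 min at 37 °C, then 30 min room temperature; measured by: calcium fluorescence with Fluo-8; control set: vehicle and agonist controls; replication: n of 1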
# CHO parental Ca – ATP-evoked calcium signal inhibitors, parental CHO, primary screen, counter-screen for OX1R antagonist project, cell-based, fluorescence, Fluo-8 calcium dye | actives 0.63% (n = 330,000) | AID 463079, 2010 | parental CHO-K1, ATP-induced calcium, Fluo-8 fluorescence | inhibition, % at 5.6 µM;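 active = inhibition above that plate's mean sample inhibition plus 3 SD, cut at about 26% in these data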;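 also: 0% = ATP-challenged DMSO wells and 100% = DMSO wells without ATP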
#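 test system = CHO parental line | reagent = ATP stimulus | measured by = intracellular calcium via Fluo-8 no-wash fluorescent dye | control set = ATP and no-ATP DMSO wells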
# The depositor's hits bear a star; . = no result given. Hits are enriched below; roughly 4.6% of the tested compounds scored in any of these assays.
SMILES,OX1R antag-1,OX1R antag-2,TAAR1 ag,GPR7 antagonist,TAAR1 antagonist,CHO parental Ca
COc1ccc(O)c(CNn2c(-c3ccc(Br)cc3)nc3ccccc3c2=O)c1,-6.8,44.1*,1.4,-7.0,43.0,-20.3
COC(=O)[C@]12C[C@H](CC(=O)NCCCCc3ccccc3)C(=O)N(Cc3ccccc3)C1=C[C@H](C(C)C)O[C@@H]2C1CC1,.,.,-0.4,.,-57.0,.
COc1ccccc1CCC(=O)N(C)C1CCCN(Cc2ccccc2F)C1 (stereo unspecified),-33.4,9.8,3.6,3.2,-15.8,-20.3
Cc1ccc(C(=O)N(CC(=O)Nc2sc(C)c(C)c2C(N)=O)C2CCCC2)cc1,-31.0,23.8,10.9,3.2,51.2*,-8.3
COc1cc(OC)c(/C=C2\C(=O)Nc3ccccc32)c(OC)c1,-13.8,40.9*,4.6,.,13.5,-7.8
Cc1ccc(NC(=O)C(C)c2ccc([N+](=O)[O-])cc2)cc1Cl (stereo unspecified),-27.7,15.9,20.8,40.1*,43.6,-7.0
Cc1cc(N2O[C@]34C=C[C@]25C[C@@H](O)CC[C@]5(C)C3CC[C@]2(C)[C@@H]([C@H](C)/C=C/[C@H](C)C(C)C)CC[C@H]24)no1 (stereo partly specified),-22.3,0.7,2.4,.,1.4,-10.1
CCNc1ccc(S(=O)(=O)N2CCOCC2)cc1NCC(=O)Nc1cccc(Br)c1,.,.,12.6,.,53.3*,.
CCCCOCCCNC(=O)C[C@@H]1C[C@@]2(C(=O)OCC)CCCC=C2N(CCc2ccc(OC)c(OC)c2)C1=O,.,.,-1.2,.,-19.4,.
Cc1cc(Br)c2nc(-c3cccc(Br)c3)c(Cc3cccc(Cl)c3)n2c1,.,.,-0.6,.,-3.7,.
CNC(=O)c1ccccc1C1(O)c2ccccc2CCc2ccccc21,.,.,0.7,.,-18.8,.
CSc1cccc(NC(=O)CCCn2c(=O)c3cccn3c3cccnc32)c1,0.8,73.7*,5.3,-17.6,22.0,-10.2
C[C@@H]1CN([C@@H](C)CO)C(=O)CCCn2nncc2CO[C@H]1CN(C)C(=O)C1CC1,.,.,1.8,.,-3.9,.
COc1cc(NCCCn2cnc(C(=O)Nc3ccc(C)c(C)c3)n2)cc(OC)c1OC,.,.,1.5,.,-8.8,.
CCOc1ccccc1OCCCC(=O)NNC(=O)c1ccc(F)cc1,-24.1,4.7,0.2,.,-2.2,-12.4
COc1ccc(Cc2nnc(SCC(=O)c3ccccc3)o2)cc1,-26.7,13.4,4.0,-6.5,-13.4,-12.0
CCNC(=O)CSc1nnc(-c2cccc(S(=O)(=O)N(CC)CC)c2)n1CCc1ccccc1,-9.7,10.1,9.8,2.6,0.8,-20.5
COc1ccccc1C1(O)CCN(CC(=O)Nc2nc(-c3ccccc3)cs2)CC1,-19.6,2.4,6.0,6.1,53.0*,0.2
Cc1ccc([C@@H]2CC=C(C(=O)O)[C@H](c3ccccc3)N2S(=O)(=O)c2ccccc2C)cc1,33.2,54.5*,1.7,.,7.9,-15.0
COc1ccc(N(CC(=O)NC2CC3CCC2C3)S(=O)(=O)c2ccc(C)cc2)cc1Cl (stereo unspecified),.,.,0.8,.,2.4,.
CS(=O)(=O)c1ccc(Sc2nc3ccccc3[nH]2)c([N+](=O)[O-])c1,-34.3,44.3*,1.6,-8.9,9.3,-9.3
Cc1[nH]c2ccc(-c3nnc(SCC(=O)c4ccc(F)cc4)o3)cc2c1C,-15.4,9.5,7.6,25.7,4.2,3.0
COc1ccc(C2=Nn3c(nnc3-c3ccccc3F)SC2)cc1OCC1CC1,0.4,23.3,3.6,.,52.4*,-20.6
Cc1noc(C)c1COc1ccccc1C(=O)N(C)Cc1ccc(C(C)(C)C)cc1,47.6*,12.4,24.4,.,48.1,27.1
CC(=O)Nc1ccc(Nc2nc(-c3cc4ccccc4oc3=O)cs2)cc1,.,.,10.9,-10.4,54.9*,.
CC1CCN(C2=C(NS(=O)(=O)c3ccc(Br)cc3)C(=O)c3ccccc3C2=O)CC1,-36.4,56.4*,0.3,-11.5,15.3,-26.2
